Experimental data published in ChEMBL document CHEMBL3526051 (Drug Metab Dispos, 2012).

Tests used:
[1] = molecular target: Histone deacetylase 2 (Homo sapiens, UniProt Q92769); experiment: Inhibition of flag-tagged HDAC2 (unknown origin) expressed in SF21 cells using [3H]acetylated human histone H4 peptide as substrate by scintillation counting
[2] = molecular target: Histone deacetylase 3 (Homo sapiens, UniProt O15379); experiment: Inhibition of HDAC3 (unknown origin) expressed in HEK293 cells using [3H]acetylated human histone H4 peptide as substrate by scintillation counting
Sequence of Histone deacetylase 3 (O15379 whole entry): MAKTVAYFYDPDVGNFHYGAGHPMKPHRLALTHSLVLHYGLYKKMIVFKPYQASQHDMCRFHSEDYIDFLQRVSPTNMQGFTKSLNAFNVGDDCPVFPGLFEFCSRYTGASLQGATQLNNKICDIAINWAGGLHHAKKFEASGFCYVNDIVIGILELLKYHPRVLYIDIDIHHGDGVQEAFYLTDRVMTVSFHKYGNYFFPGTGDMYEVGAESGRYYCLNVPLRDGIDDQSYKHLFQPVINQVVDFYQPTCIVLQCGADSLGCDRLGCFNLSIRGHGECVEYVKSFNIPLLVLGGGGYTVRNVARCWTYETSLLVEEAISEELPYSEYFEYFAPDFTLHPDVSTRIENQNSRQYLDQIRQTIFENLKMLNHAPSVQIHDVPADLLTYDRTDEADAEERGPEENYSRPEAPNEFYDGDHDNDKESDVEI

[3] = molecular target: Histone deacetylase 4 (Homo sapiens, UniProt P56524); experiment: Inhibition of HDAC4 (unknown origin) expressed in HEK293 cells using [3H]acetylated human histone H4 peptide as substrate by scintillation counting
Sequence of Histone deacetylase 4 (P56524 whole entry): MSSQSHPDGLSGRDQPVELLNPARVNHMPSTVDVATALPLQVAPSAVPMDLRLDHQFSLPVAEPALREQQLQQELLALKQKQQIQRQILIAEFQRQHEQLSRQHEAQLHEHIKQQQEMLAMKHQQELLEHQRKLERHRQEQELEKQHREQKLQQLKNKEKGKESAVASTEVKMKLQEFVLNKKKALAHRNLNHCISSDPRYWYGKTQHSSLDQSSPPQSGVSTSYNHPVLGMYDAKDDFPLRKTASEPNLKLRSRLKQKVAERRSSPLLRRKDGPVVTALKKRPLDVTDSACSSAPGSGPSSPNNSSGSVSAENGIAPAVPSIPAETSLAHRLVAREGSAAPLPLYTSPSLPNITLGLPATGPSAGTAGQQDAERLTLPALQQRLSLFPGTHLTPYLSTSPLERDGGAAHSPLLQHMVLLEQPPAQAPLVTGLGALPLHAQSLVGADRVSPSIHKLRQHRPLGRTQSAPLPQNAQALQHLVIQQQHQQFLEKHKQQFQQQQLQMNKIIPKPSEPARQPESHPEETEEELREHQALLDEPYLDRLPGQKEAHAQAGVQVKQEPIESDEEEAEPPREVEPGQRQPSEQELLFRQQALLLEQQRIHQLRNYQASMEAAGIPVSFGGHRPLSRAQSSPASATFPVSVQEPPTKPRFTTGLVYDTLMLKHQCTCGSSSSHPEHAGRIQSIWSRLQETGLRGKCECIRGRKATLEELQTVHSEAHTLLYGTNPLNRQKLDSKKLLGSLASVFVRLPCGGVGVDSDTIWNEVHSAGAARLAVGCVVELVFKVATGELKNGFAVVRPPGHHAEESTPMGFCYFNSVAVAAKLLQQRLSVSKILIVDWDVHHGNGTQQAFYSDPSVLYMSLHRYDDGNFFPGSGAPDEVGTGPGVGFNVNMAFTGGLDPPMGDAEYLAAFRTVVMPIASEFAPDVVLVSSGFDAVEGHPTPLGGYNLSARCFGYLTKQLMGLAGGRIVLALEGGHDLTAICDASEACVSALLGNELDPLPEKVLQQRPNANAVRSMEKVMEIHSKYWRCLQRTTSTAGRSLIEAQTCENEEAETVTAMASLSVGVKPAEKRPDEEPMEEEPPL

[4] = molecular target: T1, Protein deacetylase HDAC6 (Homo sapiens, UniProt Q9UBN7); experiment: Inhibition of HDAC6 (unknown origin) expressed in HEK293 cells using [3H]acetylated human histone H4 peptide as substrate by scintillation counting
T1 sequence (Q9UBN7 whole entry): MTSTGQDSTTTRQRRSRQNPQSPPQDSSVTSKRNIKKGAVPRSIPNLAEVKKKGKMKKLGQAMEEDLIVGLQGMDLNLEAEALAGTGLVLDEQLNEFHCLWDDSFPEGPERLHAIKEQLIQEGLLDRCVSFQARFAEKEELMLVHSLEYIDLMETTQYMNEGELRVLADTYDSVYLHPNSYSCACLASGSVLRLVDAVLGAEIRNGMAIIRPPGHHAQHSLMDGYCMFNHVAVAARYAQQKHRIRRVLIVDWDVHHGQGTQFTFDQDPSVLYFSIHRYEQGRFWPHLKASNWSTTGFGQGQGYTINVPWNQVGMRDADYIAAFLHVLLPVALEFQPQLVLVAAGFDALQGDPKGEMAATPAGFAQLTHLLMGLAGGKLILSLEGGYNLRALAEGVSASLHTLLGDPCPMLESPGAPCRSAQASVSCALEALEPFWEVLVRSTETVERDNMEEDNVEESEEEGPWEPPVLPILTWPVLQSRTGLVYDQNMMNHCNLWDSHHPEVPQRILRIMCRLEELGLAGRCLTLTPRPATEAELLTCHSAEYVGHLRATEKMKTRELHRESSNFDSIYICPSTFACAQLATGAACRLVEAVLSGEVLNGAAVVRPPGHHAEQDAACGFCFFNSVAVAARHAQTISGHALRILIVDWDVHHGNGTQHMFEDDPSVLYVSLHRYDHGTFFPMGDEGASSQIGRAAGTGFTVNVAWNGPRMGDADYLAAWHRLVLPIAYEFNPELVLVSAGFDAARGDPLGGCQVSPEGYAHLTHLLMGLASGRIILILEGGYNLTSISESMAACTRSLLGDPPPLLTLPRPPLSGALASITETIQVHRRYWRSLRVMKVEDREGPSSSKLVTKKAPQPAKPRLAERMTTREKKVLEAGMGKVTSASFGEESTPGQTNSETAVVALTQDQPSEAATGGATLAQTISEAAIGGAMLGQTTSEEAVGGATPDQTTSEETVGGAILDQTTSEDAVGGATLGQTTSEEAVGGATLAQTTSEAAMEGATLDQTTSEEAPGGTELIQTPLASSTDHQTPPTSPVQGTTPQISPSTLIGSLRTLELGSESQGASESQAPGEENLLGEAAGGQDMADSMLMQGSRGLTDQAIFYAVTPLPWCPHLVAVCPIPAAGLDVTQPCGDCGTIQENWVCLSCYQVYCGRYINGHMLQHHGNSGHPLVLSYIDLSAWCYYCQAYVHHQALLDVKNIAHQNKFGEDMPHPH

[5] = molecular target: Histone deacetylase 1 (Homo sapiens, UniProt Q13547); experiment: Inhibition of HDAC1 (unknown origin) expressed in HEK293 cells using [3H]acetylated human histone H4 peptide as substrate by scintillation counting; type: cell-based
Sequence of Histone deacetylase 1 (Q13547 whole entry): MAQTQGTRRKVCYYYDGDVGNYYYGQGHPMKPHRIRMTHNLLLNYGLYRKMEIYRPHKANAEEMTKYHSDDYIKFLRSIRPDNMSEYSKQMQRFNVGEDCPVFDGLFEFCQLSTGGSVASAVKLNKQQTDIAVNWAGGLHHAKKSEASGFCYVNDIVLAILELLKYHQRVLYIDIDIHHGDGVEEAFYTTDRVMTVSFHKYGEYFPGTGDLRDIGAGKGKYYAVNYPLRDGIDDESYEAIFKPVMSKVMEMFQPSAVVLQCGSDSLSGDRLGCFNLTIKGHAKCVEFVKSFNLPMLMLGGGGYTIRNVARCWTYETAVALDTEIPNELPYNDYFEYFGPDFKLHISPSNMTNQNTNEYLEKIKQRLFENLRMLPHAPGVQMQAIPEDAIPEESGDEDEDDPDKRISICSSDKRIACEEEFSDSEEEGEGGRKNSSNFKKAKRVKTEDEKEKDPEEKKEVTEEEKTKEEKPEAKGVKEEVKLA

[6] = molecular target: T2, Histone deacetylase 8 (Homo sapiens, UniProt Q9BY41); experiment: Inhibition of his-strep-tagged HDAC8 (unknown origin) expressed in SF9 cells using [3H]acetylated human histone H4 peptide as substrate by scintillation counting
T2 sequence (Q9BY41 whole entry): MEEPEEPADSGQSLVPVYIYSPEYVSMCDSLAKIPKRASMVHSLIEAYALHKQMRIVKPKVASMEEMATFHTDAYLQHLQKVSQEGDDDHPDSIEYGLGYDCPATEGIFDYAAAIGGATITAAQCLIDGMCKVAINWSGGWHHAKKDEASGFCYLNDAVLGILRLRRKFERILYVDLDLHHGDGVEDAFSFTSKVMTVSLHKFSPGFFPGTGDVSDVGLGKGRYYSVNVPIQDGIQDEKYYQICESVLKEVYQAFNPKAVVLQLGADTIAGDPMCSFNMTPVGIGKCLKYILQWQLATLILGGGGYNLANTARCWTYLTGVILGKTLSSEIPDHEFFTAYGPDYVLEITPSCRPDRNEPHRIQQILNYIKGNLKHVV

[7] = molecular target: CYP2E1 (Homo sapiens, UniProt P05181); experiment: Activity of recombinant human CYP2E1 expressed in Escherichia coli JM109 co-expressing P450 reductase assessed as enzyme-mediated drug metabolism measured as compound remaining after 1 hr by LC-MS analysis; type: ADME; conditions: read-out: Stability
Summary of the method: (§1)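 Whole E. coli cells were diluted in PSE buffer (50 mM KH2PO4, 250 mM sucrose, 0.25 mM EDTA, pH 7.4) to 100 mg/ml wet biomass. Each suspension was mixed with DL-isocitrate and substrate stock (5 mg/ml in ACN/DMSO 19:1) in aerated caps. Incubation was at 30°C, 1100 rpm for 0.5 or 1 h. Reactions were stopped with ACN/methanol (1:1) and centrifuged, and the supernatant was analysed by LC-MS.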

[8] = molecular target: CYP1A2 (Homo sapiens, UniProt P05177); experiment: Activity of recombinant human CYP1A2 expressed in Escherichia coli JM109 co-expressing P450 reductase assessed as enzyme-mediated drug metabolism measured as compound remaining after 1 hr by LC-MS analysis; type: ADME; conditions: read-out: Stability; summary of the method: as §1
[9] = molecular target: T3, CYP2D6 (Homo sapiens, UniProt P10635); experiment: Activity of recombinant human CYP2D6 expressed in Escherichia coli JM109 co-expressing P450 reductase assessed as enzyme-mediated drug metabolism measured as compound remaining after 1 hr by LC-MS analysis; type: ADME; conditions: read-out: Stability; summary of the method: as §1
T3 sequence (P10635 whole entry): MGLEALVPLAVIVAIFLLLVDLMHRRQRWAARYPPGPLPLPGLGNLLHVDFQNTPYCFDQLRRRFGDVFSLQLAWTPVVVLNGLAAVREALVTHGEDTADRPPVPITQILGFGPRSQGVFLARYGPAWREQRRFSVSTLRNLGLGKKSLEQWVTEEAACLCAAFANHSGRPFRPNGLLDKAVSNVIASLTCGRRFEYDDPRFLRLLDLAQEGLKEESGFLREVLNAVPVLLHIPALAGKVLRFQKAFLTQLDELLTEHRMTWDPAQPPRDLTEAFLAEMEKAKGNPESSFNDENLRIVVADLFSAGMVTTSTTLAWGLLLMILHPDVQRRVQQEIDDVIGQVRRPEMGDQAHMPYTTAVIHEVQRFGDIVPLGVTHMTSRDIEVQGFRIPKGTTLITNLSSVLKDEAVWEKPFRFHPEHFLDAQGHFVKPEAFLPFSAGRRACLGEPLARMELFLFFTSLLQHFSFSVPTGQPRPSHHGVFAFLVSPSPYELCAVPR

[10] = molecular target: T4, CYP3A4 (Homo sapiens, UniProt P08684); experiment: Activity of recombinant human CYP3A4 expressed in Escherichia coli JM109 co-expressing P450 reductase assessed as enzyme-mediated drug metabolism measured as compound remaining after 1 hr by LC-MS analysis in presence of cytochrome b5; type: ADME; conditions: read-out: Stability; summary of the method: as §1
T4 sequence (P08684 whole entry): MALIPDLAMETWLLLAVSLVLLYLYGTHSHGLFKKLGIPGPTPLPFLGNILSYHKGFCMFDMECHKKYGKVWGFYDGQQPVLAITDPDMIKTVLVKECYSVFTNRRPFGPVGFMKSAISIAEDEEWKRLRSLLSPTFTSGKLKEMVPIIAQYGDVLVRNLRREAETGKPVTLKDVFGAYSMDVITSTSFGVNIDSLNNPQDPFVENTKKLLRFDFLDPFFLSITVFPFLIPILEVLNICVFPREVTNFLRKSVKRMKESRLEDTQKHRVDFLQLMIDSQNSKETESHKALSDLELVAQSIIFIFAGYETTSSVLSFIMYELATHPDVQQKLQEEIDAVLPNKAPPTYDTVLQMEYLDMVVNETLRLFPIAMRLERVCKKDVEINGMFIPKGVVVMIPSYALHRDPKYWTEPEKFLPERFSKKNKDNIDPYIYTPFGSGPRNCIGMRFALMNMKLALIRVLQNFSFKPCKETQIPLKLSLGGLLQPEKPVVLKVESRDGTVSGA

[11] = molecular target: CYP3A5 (Homo sapiens, UniProt P20815); experiment: Activity of recombinant human CYP3A5 expressed in Escherichia coli JM109 co-expressing P450 reductase assessed as enzyme-mediated drug metabolism measured as compound remaining after 1 hr by LC-MS analysis; type: ADME; conditions: read-out: Stability; summary of the method: as §1
[12] = molecular target: CYP1A1 (Homo sapiens, UniProt P04798); experiment: Activity of recombinant human CYP1A1 expressed in Escherichia coli JM109 co-expressing P450 reductase assessed as enzyme-mediated drug metabolism measured as compound remaining after 1 hr by LC-MS analysis; type: ADME; conditions: read-out: Stability; summary of the method: as §1
[13] = molecular target: CYP2C8 (Homo sapiens, UniProt P10632); experiment: Activity of recombinant human CYP2C8 expressed in Escherichia coli JM109 co-expressing P450 reductase assessed as enzyme-mediated drug metabolism measured as compound remaining after 1 hr by LC-MS analysis; type: ADME; conditions: read-out: Stability; summary of the method: as §1
[14] = molecular target: CYP2C18 (Homo sapiens, UniProt P33260); experiment: Activity of recombinant human CYP2C18 expressed in Escherichia coli JM109 co-expressing P450 reductase assessed as enzyme-mediated drug metabolism measured as compound remaining after 1 hr by LC-MS analysis; type: ADME; conditions: read-out: Stability; summary of the method: as §1
Sequence of CYP2C18 (P33260 whole entry): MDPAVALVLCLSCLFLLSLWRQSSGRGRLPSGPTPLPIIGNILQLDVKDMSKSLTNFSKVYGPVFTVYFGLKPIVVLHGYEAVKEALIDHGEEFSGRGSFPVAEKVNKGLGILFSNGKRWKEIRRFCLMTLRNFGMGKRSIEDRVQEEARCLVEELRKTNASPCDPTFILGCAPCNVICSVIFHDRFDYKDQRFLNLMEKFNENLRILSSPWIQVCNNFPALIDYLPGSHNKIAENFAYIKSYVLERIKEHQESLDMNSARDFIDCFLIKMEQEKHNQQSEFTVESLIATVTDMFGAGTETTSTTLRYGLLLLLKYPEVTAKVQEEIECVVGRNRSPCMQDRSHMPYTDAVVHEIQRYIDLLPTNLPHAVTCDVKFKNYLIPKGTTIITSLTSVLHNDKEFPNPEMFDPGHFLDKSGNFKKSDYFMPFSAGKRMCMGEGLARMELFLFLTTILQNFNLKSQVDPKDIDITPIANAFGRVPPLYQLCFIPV

[15] = molecular target: T4, CYP3A4; experiment: Activity of recombinant human CYP3A4 expressed in supersomes assessed as enzyme-mediated drug metabolism measured as compound remaining at 10 uM after 1 hr by LC-MS analysis; type: ADME; conditions: read-out: Stability
Summary of the method: (§2)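 Insect-cell Supersomes coexpressing the rh P450 and rh P450 reductase were incubated with 10 µM substrate in 185 mM HEPES pH 7.5. The mix contained 6.65 mM MgCl2, 0.5 mM NADP, 2.54 mM DL-isocitrate and isocitric dehydrogenase. The reaction was started with the NADPH-regenerating system and run 1 h at 30°C without shaking. It was extracted with 1 volume ACN, centrifuged at 21,000g, and the supernatant analysed by LC-MS.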

[16] = molecular target: CYP2B6 (Homo sapiens, UniProt P20813); experiment: Activity of recombinant human CYP2B6 expressed in Escherichia coli JM109 co-expressing P450 reductase assessed as enzyme-mediated drug metabolism measured as compound remaining after 1 hr by LC-MS analysis; type: ADME; conditions: read-out: Stability; summary of the method: as §1
Sequence of CYP2B6 (P20813 whole entry): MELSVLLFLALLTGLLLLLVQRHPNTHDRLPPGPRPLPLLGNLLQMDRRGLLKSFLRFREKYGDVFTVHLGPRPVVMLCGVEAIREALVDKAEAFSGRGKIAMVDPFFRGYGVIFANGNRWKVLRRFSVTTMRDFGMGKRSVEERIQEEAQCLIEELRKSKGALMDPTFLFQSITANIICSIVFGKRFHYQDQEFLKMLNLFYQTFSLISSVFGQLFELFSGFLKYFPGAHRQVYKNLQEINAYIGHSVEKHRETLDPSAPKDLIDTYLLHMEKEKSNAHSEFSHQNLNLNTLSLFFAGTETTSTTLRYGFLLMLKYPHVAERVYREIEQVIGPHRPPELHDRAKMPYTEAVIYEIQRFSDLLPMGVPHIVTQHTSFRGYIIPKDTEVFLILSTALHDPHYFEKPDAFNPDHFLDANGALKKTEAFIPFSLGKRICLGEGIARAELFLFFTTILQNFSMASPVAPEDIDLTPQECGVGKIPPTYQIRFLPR

[17] = molecular target: CYP1B1 (Homo sapiens, UniProt Q16678); experiment: Activity of recombinant human CYP1B1 expressed in Escherichia coli JM109 co-expressing P450 reductase assessed as enzyme-mediated drug metabolism measured as compound remaining after 1 hr by LC-MS analysis; type: ADME; conditions: read-out: Stability; summary of the method: as §1
[18] = molecular target: CYP2C9 (Homo sapiens, UniProt P11712); experiment: Activity of recombinant human CYP2C9 expressed in Escherichia coli JM109 co-expressing P450 reductase assessed as enzyme-mediated drug metabolism measured as compound remaining after 1 hr by LC-MS analysis; type: ADME; conditions: read-out: Stability; summary of the method: as §1
[19] = molecular target: CYP2A6 (Homo sapiens, UniProt P11509); experiment: Activity of recombinant human CYP2A6 expressed in Escherichia coli JM109 co-expressing P450 reductase assessed as enzyme-mediated drug metabolism measured as compound remaining after 1 hr by LC-MS analysis; type: ADME; conditions: read-out: Stability; summary of the method: as §1
[20] = molecular target: T3, CYP2D6; experiment: Activity of recombinant human CYP2D6 expressed in supersomes assessed as enzyme-mediated drug metabolism measured as compound remaining at 10 uM after 1 hr by LC-MS analysis; type: ADME; conditions: read-out: Stability; summary of the method: as §2
[21] = molecular target: CYP4A11 (Homo sapiens, UniProt Q02928); experiment: Activity of recombinant human CYP4A11 expressed in Escherichia coli JM109 co-expressing P450 reductase assessed as enzyme-mediated drug metabolism measured as compound remaining after 1 hr by LC-MS analysis; type: ADME; conditions: read-out: Stability; summary of the method: as §1
Sequence of CYP4A11 (Q02928 whole entry): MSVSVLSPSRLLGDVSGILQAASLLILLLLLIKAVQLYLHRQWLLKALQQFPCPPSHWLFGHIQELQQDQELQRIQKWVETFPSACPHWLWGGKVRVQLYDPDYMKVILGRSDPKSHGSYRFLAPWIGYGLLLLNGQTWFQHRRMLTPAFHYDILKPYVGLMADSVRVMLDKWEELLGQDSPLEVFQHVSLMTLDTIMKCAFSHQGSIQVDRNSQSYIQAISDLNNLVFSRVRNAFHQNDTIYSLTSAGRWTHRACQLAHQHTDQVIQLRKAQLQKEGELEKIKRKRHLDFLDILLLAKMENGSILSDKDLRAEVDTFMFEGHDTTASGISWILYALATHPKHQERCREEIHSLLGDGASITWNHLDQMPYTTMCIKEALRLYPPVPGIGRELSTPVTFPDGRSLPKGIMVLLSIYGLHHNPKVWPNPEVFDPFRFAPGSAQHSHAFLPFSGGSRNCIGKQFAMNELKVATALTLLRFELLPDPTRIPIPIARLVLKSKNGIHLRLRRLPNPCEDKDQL

[22] = Drug metabolism in Escherichia coli JM109 assessed as compound remaining after 1 hr by LC-MS analysis; type: ADME, organism-based; conditions: read-out: Stability; summary of the method: as §1
[23] = molecular target: CYP2C19 (Homo sapiens, UniProt P33261); experiment: Activity of recombinant human CYP2C19 expressed in Escherichia coli JM109 co-expressing P450 reductase assessed as enzyme-mediated drug metabolism measured as compound remaining after 1 hr by LC-MS analysis; type: ADME; conditions: read-out: Stability; summary of the method: as §1
[24] = molecular target: T4, CYP3A4; experiment: Activity of recombinant human CYP3A4 expressed in Escherichia coli JM109 co-expressing P450 reductase assessed as enzyme-mediated drug metabolism measured as compound remaining after 1 hr by LC-MS analysis; type: ADME; conditions: read-out: Stability; summary of the method: as §1

Sequence of Histone deacetylase 2 (Q92769 whole entry): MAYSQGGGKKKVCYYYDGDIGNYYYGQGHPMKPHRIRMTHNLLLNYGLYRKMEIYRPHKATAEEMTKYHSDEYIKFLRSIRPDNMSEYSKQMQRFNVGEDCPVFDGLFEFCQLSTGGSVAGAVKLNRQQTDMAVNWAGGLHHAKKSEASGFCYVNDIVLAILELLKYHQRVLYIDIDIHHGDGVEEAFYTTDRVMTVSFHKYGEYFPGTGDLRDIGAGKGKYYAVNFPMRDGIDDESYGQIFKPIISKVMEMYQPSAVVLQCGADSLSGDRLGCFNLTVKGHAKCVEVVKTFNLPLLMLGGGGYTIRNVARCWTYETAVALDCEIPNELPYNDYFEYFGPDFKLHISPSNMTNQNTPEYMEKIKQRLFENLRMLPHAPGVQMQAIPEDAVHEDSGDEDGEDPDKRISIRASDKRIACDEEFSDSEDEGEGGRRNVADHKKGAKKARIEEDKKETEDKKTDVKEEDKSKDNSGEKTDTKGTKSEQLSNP

| IC50 [1] [µM] | IC50 [2] [µM] | IC50 [3] [µM] | IC50 [4] [µM] | IC50 [5] [µM] | IC50 [6] [µM] | SMILES | further results |
| --- | --- | --- | --- | --- | --- | --- | --- |
| 1.5 | 0.18 | 0.23 | 0.062 | 0.14 | 0.92 | C[C@@]12Nc3ccccc3[C@]1(O)CCN2Cc1ccc(/C=C/C(=O)NO)cc1 | – |
| 6 | 0.93 | 1 | 1.1 | 0.97 | 23 | C[C@@]12Nc3ccccc3[C@]1(O)CCN2Cc1ccc(/C=C/C(N)=O)cc1 | – |
| 27 | 3.3 | 4.6 | 4.9 | 4.6 | 6.8 | Cc1[nH]c2cc(O)ccc2c1CCNCc1ccc(/C=C/C(N)=O)cc1 | – |
| 29 | 22 | 18 | > 30 | 11 | 22 | Cc1[nH]c2ccccc2c1CCNCc1ccc(/C=C/C(N)=O)cc1 | – |
| – | – | – | – | – | – | Cc1[nH]c2ccccc2c1CCNCc1ccc(/C=C/C(=O)NO)cc1 [PANOBINOSTAT] | remaining at 1 h [7]: 50%; remaining at 1 h [8]: 72%; remaining at 1 h [9]: 44%; remaining at 1 h [10]: 45%; remaining at 1 h [11]: 73%; remaining at 1 h [12]: 61%; remaining at 1 h [13]: 63%; remaining at 1 h [14]: 56%; remaining at 1 h, 10 µM [15]: 94%; remaining at 1 h [16]: 62%; remaining at 1 h [17]: 79%; remaining at 1 h [18]: 34%; remaining at 1 h [19]: 81%; remaining at 1 h, 10 µM [20]: 94%; remaining at 1 h [21]: 59%; remaining at 1 h [22]: 55%; remaining at 1 h [23]: 80%; remaining at 1 h [24]: 37% |
